From ChEMBL document CHEMBL3108663, “Cembrane-type diterpenoids from the Chinese liverworts Chandonanthus hirtellus and C. birmensis” (J Nat Prod, 2014)

How the values were obtained:
Format in all cases: functional, cell-based
[1] = Cytotoxicity against rat PC12 cells after 24 hrs by MTT assay; settings: PC-12, 24 h
Summary of the method: (§1)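 Cells plated 24 h before treatment, then exposed continuously to a range of compound concentrations for 24 h. MTT added and incubated 4 h at 37 °C under 5% CO2. Absorbance read at 570 nm. IC50 taken from plotted results with untreated cells set at 100%. Run at least three times; means ± SD of triplicates.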

[2] = Cytotoxicity against human A172 cells after 24 hrs by MTT assay; settings: A 172, 24 h; summary of the method: as §1
NCI-H292 = assay: Cytotoxicity against human NCI-H292 cells after 24 hrs by MTT assay; settings: NCI-H292, 24 h; summary of the method: as §1
A549 = assay: Cytotoxicity against human A549 cells after 24 hrs by MTT assay; settings: A549, 24 h; summary of the method: as §1
PC-3 = assay: Cytotoxicity against human PC3 cells after 24 hrs by MTT assay; settings: PC-3, 24 h; summary of the method: as §1
NCI-H1299 = assay: Cytotoxicity against human NCI-H1299 cells after 24 hrs by MTT assay; settings: NCI-H1299, 24 h; summary of the method: as §1
DU-145 = assay: Cytotoxicity against human DU145 cells after 24 hrs by MTT assay; settings: DU-145, 24 h; summary of the method: as §1

Structure (SMILES)	IC50 [1] [µM]	IC50 [2] [µM]	IC50 (NCI-H292) [µM]	IC50 (A549) [µM]	IC50 (PC-3) [µM]	IC50 (NCI-H1299) [µM]	IC50 (DU-145) [µM]
CC(=O)O[C@@]1(C)CCC(=O)[C@@H](C)CCC[C@]2(C)O[C@H]2C(=O)C(=C(C)C)CC1	24.5	23.1	21.4	31.1	24.3	17.2	43.7
CC(=O)O[C@@]1(C)CCC(=O)[C@H](C)CCC[C@]2(C)O[C@H]2C(=O)C(=C(C)C)CC1	43.8	31.9	38.9	> 50	44.9	19.5	> 50
CC(=O)O[C@@]1(C)CCC(=O)/C(C)=C/CC[C@]2(C)O[C@H]2C(=O)C(=C(C)C)CC1	40.6	37.3	48.7	> 50	> 50	40.3	> 50
CC(=O)O[C@]1(C)CCC(=C(C)C)C(=O)[C@@H]2O[C@@]2(C)CC/C=C(\C)[C@H](O)CC1	30.2	> 50	> 50	21.5	> 50	20.9	> 50
CC(=O)O[C@@]1(C)C/C=C2\O[C@H](C[C@@H]2C)C[C@]2(C)O[C@H]2C(=O)C(=C(C)C)CC1	41.1	> 50	> 50	> 50	> 50	28.3	> 50
CC(=O)O[C@]1(C)CCC(=C(C)C)C(=O)[C@@H]2O[C@@]2(C)C[C@H]2C[C@H](C)[C@@](O)(CC1)O2	37.1	> 50	> 50	> 50	> 50	23.5	> 50
CC(=O)O[C@@]1(C)CCC/C(C)=C/CC[C@@]2(C)O[C@@H]2C(=O)C(=C(C)C)CC1	47.1	> 50	> 50	> 50	> 50	41.6	> 50
CC(C)=C1CC[C@]2(C)CC[C@]3(O[C@H](C[C@@H]3C)C[C@]3(C)O[C@H]3C1=O)O2	36.4	> 50	> 50	> 50	> 50	> 50	> 50
CC(C)=C1CC[C@]2(C)CC[C@]3(O[C@H](C[C@H]3C)C[C@]3(C)O[C@H]3C1=O)O2	> 50	> 50	48.1	> 50	> 50	> 50	> 50
CC(=O)O[C@H]1C[C@]2(C)O[C@H]2CC/C(C)=C/[C@@H](OC(C)=O)[C@]2(C)[C@@H]1[C@H]([C@]1(C)CO1)C[C@@H]2OC(C)=O	> 50	> 50	> 50	> 50	> 50	> 50	> 50
CC(C)[C@H]1CC[C@]2(C)C[C@]3(O)C(=CC(=O)[C@H]3C)[C@@H](C)CC[C@@H]12 [ANADENSIN]	31.1	> 50	> 50	> 50	> 50	34.7	> 50
